Laboratory results: ChEMBL document CHEMBL2157934, “Pyrrolidinyl phenylurea derivatives as novel CCR3 antagonists” (Bioorg Med Chem Lett, 2012)
The source made the active and inactive calls. The rule behind the calls is not given here.

Tests used:
[1] = molecular target: T1, C-C chemokine receptor type 3 (Homo sapiens, UniProt P51677); test: Antagonist activity at CCR3 receptor; assay type: functional
T1 sequence (P51677 whole entry): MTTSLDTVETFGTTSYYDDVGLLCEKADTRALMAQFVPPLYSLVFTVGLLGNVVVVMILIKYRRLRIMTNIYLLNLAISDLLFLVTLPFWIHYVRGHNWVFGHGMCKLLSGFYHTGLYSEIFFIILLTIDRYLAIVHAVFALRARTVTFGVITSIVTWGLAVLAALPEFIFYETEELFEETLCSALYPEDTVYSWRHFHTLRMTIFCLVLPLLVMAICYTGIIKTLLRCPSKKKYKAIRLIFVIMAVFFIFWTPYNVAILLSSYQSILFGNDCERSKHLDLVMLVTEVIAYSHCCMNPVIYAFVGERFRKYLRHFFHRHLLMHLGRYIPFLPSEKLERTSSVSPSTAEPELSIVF

[2] = molecular target: T2, C-C chemokine receptor type 3 (Homo sapiens) (UniProt P51677); test: (§1) Antagonist activity at CCR3 receptor in human eosinophils assessed as inhibition of CCL11-induced degranulation after 4 hrs by ELISA; assay type: functional
T2 sequence (whole entry): T1 sequence (P51677 whole entry)
In short: (§2)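 Eosinophils isolated from peripheral blood of normal human volunteers; wells pre-blocked with 2.5% BSA in PBS, 2 h, 37 °C. 5 × 10^5 cells in RPMI 1640 with 0.5% BSA, with or without 0.6 nM human CCL11 and varying antagonist concentrations, incubated 4 h at 37 °C, 5% CO2. Supernatant EDN quantified by ELISA; IC50 from dose-response.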

[3] = molecular target: T1, C-C chemokine receptor type 3; test: as §1; assay type: functional; in short: as §2
[4] = molecular target: C-C chemokine receptor type 2 (Homo sapiens) (UniProt P41597); test: Inhibition of CCR2 receptor at 10 uM
[5] = molecular target: T3, C-C chemokine receptor type 1 (Homo sapiens) (UniProt P32246); test: Inhibition of CCR1 receptor at 10 uM
T3 sequence (whole entry): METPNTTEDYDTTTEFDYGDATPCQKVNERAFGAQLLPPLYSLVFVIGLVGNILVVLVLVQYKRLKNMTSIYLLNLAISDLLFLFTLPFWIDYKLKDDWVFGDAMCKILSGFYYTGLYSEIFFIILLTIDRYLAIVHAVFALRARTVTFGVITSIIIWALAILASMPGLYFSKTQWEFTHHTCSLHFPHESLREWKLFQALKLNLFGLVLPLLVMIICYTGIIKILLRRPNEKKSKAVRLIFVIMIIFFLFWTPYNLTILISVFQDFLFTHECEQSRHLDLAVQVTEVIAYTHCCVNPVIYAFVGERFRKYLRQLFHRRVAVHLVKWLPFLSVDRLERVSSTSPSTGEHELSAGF

[6] = molecular target: C-C chemokine receptor type 5 (Homo sapiens) (UniProt P51681); test: Inhibition of CCR5 receptor at 10 uM
[7] = Oral bioavailability in cynomolgus monkey; assay type: ADME, organism-based, Macaca fascicularis; details: in vivo

Sequence of C-C chemokine receptor type 2 (Homo sapiens) (P41597 whole entry, looked up): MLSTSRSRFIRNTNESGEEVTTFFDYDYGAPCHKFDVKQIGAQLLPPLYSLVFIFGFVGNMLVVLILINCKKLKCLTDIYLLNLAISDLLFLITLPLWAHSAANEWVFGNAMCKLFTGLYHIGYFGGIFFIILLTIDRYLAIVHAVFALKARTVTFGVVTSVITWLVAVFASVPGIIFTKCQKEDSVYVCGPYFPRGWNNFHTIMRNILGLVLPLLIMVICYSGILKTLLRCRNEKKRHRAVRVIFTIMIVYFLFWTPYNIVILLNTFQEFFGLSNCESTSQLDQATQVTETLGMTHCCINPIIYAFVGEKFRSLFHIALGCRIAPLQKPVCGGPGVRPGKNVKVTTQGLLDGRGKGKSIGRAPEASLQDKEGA
Sequence of C-C chemokine receptor type 5 (Homo sapiens) (P51681 whole entry, looked up): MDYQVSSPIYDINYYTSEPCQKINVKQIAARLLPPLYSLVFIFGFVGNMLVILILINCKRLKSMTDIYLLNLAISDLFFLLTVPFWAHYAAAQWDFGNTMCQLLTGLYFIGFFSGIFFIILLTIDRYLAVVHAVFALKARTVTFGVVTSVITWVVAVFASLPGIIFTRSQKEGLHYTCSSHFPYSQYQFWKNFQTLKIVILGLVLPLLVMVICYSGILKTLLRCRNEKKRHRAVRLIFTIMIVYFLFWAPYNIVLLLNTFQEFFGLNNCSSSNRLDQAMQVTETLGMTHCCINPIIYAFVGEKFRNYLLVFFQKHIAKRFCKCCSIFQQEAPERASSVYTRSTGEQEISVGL

| Compound | IC50 [1] | further results |
| --- | --- | --- |
| O=C(Nc1ccc(OCCO)cc1)N[C@@H]1CCN(Cc2ccc3cc(F)ccc3c2)C1 | 71 nM |  |
| O=C(Nc1ccccc1OCCCO)N[C@@H]1CCN(Cc2ccc3cc(F)ccc3c2)C1 | 50 nM |  |
| O=C(NC1CCN(S(=O)(=O)c2ccccc2O)CC1)N1CCCN(Cc2ccc3cc(F)ccc3c2)CC1 | 25 nM |  |
| NC(=O)COc1ccccc1NC(=O)N[C@@H]1CCN(Cc2ccc3cc(F)ccc3c2)C1 | 110 nM |  |
| O=C(NC1CCCCC1)N[C@@H]1CCN(Cc2ccc3cc(F)ccc3c2)C1 | 41 nM |  |
| O=C(Nc1cccc(OCCO)c1)N[C@@H]1CCN(Cc2ccc3cc(F)ccc3c2)C1 | 28 nM |  |
| O=C1OC2(CCN(Cc3ccc4cc(F)ccc4c3)CC2)c2ccccc2N1Cc1ccccc1 | 2000 nM |  |
| O=C(NC1CCN(Cc2ccccc2)CC1)N1CCCN(Cc2ccc3cc(F)ccc3c2)CC1 | 380 nM |  |
| O=C(NC1CCN(S(=O)(=O)c2ccccc2O)CC1)N[C@@H]1CCN(Cc2ccc3cc(F)ccc3c2)C1 | 2.4 nM |  |
| O=C(Nc1ccccc1CCO)N[C@@H]1CCN(Cc2ccc3cc(F)ccc3c2)C1 | 12 nM |  |
| COCc1ccccc1NC(=O)N[C@@H]1CCN(Cc2ccc3cc(F)ccc3c2)C1 | 44 nM |  |
| CS(=O)(=O)N1CCC(NC(=O)N[C@@H]2CCN(Cc3ccc4cc(F)ccc4c3)C2)CC1 | 14 nM |  |
| O=C(Nc1ccccc1COCCO)N[C@@H]1CCN(Cc2ccc3cc(F)ccc3c2)C1 | 9.9 nM |  |
| COCCOc1ccccc1NC(=O)N[C@@H]1CCN(Cc2ccc3cc(F)ccc3c2)C1 | 71 nM |  |
| O=C1N(CCc2ccccc2)CCC12CCN(Cc1ccc3cc(F)ccc3c1)CC2 | 600 nM |  |
| O=C(Nc1ccccc1OCCCCO)N[C@@H]1CCN(Cc2ccc3cc(F)ccc3c2)C1 | 51 nM |  |
| O=C(Nc1ccccc1OCCO)N[C@@H]1CCN(Cc2ccc3cc(F)ccc3c2)C1 | 1.7 nM | inhibition [2]: Dose-dependent effect; IC50 [3]: 0.87 nM; inhibition [4]: inactive; inhibition [5]: inactive; inhibition [6]: inactive; bioavailability [7]: 22% |
| CN(C)CCOc1ccccc1NC(=O)N[C@@H]1CCN(Cc2ccc3cc(F)ccc3c2)C1 | 50 nM |  |
| O=C(Nc1ccccc1OCCOCCO)N[C@@H]1CCN(Cc2ccc3cc(F)ccc3c2)C1 | 110 nM |  |
| CN(C)C(=O)COc1ccccc1NC(=O)N[C@@H]1CCN(Cc2ccc3cc(F)ccc3c2)C1 | 190 nM |  |
| O=C(Nc1ccccc1)N[C@@H]1CCN(Cc2ccc3cc(F)ccc3c2)C1 | 50 nM |  |
| O=C(Nc1ccccc1CCCO)N[C@@H]1CCN(Cc2ccc3cc(F)ccc3c2)C1 | 24 nM |  |
